Assay results: publication PMC5632222 (Journal of pharmaceutical and biomedical analysis, 2017)

Assays:
[1] = system: pooled female rat microsomes; assay: Glucuronidation incubation in permeabilized rat microsomes; type: in vitro ADME
Procedure, shortened: (§1)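 Pooled liver microsomes (human for line 1, female rat for line 2), permeabilized with 25 µg/mL alamethicin at 0.25 mg/mL protein in 0.1 M phosphate pH 7.4, 50 mM Tris-HCl, 10 mM MgCl₂. Test compound at 5,000 ng/mL; started with […]. Sampled at 0 and 60 min, quenched in acetonitrile, run in triplicate. LC-MS/MS read parent and the 639.5>433.5 glucuronide channel.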

[2] = Stability of VX-970 in stock solution; type: physicochemical
[3] = type: in vitro ADME; settings: bile spiked human plasma, room temperature 4 h
Procedure, shortened: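 Bile from treated animals, containing the direct glucuronide, was spiked into human plasma. Parent compound was quantitated by LC-MS/MS before and after 4 h at room temperature. Bile was also spiked into phosphate buffers at pH 5, 6, 7, 8 and 9 with the same 4 h room-temperature hold. The glucuronide was monitored via the 639.5>433.5 channel.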

[4] = Plasma pharmacokinetics in a patient after IV infusion of VX-970; type: in vivo, human
Procedure, shortened: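 One patient received a 1 h IV infusion at 60 mg/m², with blood sampled from 0 to 72 h. Plasma (50 µL) was spiked with deuterated internal standard, precipitated with acetonitrile, diluted with water and run by positive-ESI MRM LC-MS/MS. Calibration spanned 3–5000 ng/mL, and the glucuronide channel was also monitored. PK parameters were derived non-compartmentally.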

[5] = system: pooled human liver microsomes; assay: Glucuronidation incubation in permeabilized human microsomes; type: in vitro ADME
Procedure, shortened: as §1

[6] = Stability of VX-970 in human plasma; type: in vitro ADME
Procedure, shortened: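 Test compound was spiked into human plasma at QC levels of 5, 150 and 4000 ng/mL, in triplicate. Long-term stability: 8 months at -80 °C, read against freshly prepared standard curves. Freeze/thaw: 3 cycles, frozen at -80 °C and thawed on separate days, compared with fresh samples. Bench stability: 4 h at room temperature. Quantitation was by LC-MS/MS with deuterated internal standard.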

[7] = one patient, 1 h IV infusion 60 mg/m^2, non-compartmental

## CNCc1ccc(-c2cc(-c3nc(-c4ccc(S(=O)(=O)C(C)C)cc4)cnc3N)on2)cc1 [VX-970]
[1]; rat microsome incubation of VX-970
  Metabolite in the 639.3>433.5 m/z glucuronide channel: No metabolite was observed
[1]; rat microsomes 0.25 mg/mL, 5,000 ng/mL VX-970, UDPGA, 60 min
  Drug remaining in the incubation mixture: 87.5%
[2]; stock solution 8 months, −80 °C, 100,000 ng/mL
  Stability (%): 95.7%
[2]; stock solution 6 h, ambient temp, 100,000 ng/mL
  Stability (%): 96.7%
[3]
  VX-970 concentrations in bile spiked plasma, % stable: 96.5%
[4]; human, plasma, iv, 60 mg/m^2
  AUC(0-inf): 2500 ng·h/mL
  AUC(0-t): 2430 ng·h/mL
  Cmax: 343 ng/mL
  half-life: 840 min
[4]; [7]
  Cl: 24.0 L/h/m^2
  Vss: 386 L/m^2
[5]; human microsomes 0.25 mg/mL, 5,000 ng/mL VX-970, UDPGA, 60 min
  Drug remaining in the incubation mixture: 99.9%
[5]; permeabilized human microsomes, 5,000 ng/mL VX-970, 60 min
  Glucuronidation: no glucuronidation
[6]; human, plasma
  recovery at 8 months: 92.2 to 100%
[6]; plasma 3 freeze-thaw cycles, −80 °C, QCH 4000 ng/mL
  Stability (%): 98.1%
[6]; plasma 3 freeze-thaw cycles, −80 °C, QCL 5 ng/mL
  Stability (%): 98.1%
[6]; plasma 3 freeze-thaw cycles, −80 °C, QCM 150 ng/mL
  Stability (%): 99.6%
[6]; plasma 8 months, −80 °C, QCH 4000 ng/mL
  Stability (%): 96.2%
[6]; plasma 8 months, −80 °C, QCL 5 ng/mL
  Stability (%): 92.2%
[6]; plasma 8 months, −80 °C, QCM 150 ng/mL
  Stability (%): 100.1%
[6]; plasma 4 h, ambient temp., QCH 4000 ng/mL
  Stability (%): 100.2%
[6]; plasma 4 h, ambient temp., QCL 5 ng/mL
  Stability (%): 96.2%
[6]; plasma 4 h, ambient temp., QCM 150 ng/mL
  Stability (%): 96.0%
